Measured values published in paper PMC3060938 (Clinical cancer research : an official journal of the …, 2011).
Values joined by “and” are separate entries in the source; they are usually repeats but may differ in a detail not shown here. Equal values may be shown once.

Legend:
[1] = Phase I dose escalation of weekly IV 17-DMAG: toxicity; format: in vivo, human
Summary of the method: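 Weekly 1-h IV infusion, continuous, in 4-week cycles, of drug diluted to 0.1-1.0 mg/mL in 0.9% saline or 5% dextrose. Accelerated titration escalation from 2.5 mg/m2, up to 106 mg/m2. AEs graded by NCI-CTCAE v3.0. DLT assessed over the first 28 days. Cohorts expanded to 6 after DLT. MAD defined as ≥2/6 with DLT; MTD as the prior level with ≤1/6.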

[2] = Plasma pharmacokinetics of 17-DMAG by HPLC-MS, non-compartmental analysis; format: in vivo, human
Summary of the method: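 Sampled in course 1: pre-dose, at 30 and 60 min into the 1-h infusion, then 5 min to 96 h after infusion end. Heparinised blood held on ice, spun 252g for 5 min at 4°C, plasma kept at −80°C. Drug measured by validated HPLC-MS. Non-compartmental analysis with constant infusion input. Dose proportionality of AUC and Cmax assessed by linear regression.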

HSP90 [3] = experiment: Western blotting of HSP72, CDK4 and LCK in patients' PBMC; format: in vivo, human
Summary of the method: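 Blood drawn pre-dose, at end of infusion and 1, 8, 24, 48 and 96 h post-dose, plus 24 h after the fifth weekly infusion. PBMC isolated by Ficoll-Hypaque and stored at −80°C. Lysates blotted for HSP72, CDK4 and LCK, with GAPDH as loading control. Each time-point visually compared with pre-treatment and scored 0-5 against a positive control.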

HSP72 = HSP72 in PBMC and plasma by ELISA; format: in vivo, human
Summary of the method: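 Human patients with advanced solid tumours received a weekly 1-h IV infusion of the test compound, given at 0.1-1.0 mg/mL in 0.9% saline or 5% dextrose. Blood was drawn pre-dose and 24 h post-dose. PBMC were Ficoll-Hypaque separated and stored at −80 °C. HSP72 was measured in PBMC (fmole/μg protein) and plasma (fmole/ml). Each cohort's mean change was compared with the first cohort's by one-tailed t-test (p ≤ 0.05).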

HSP90 [4] = experiment: Western blotting of HSP72, CDK4 and ERBB2 in paired tumor biopsies; format: in vivo, human
Summary of the method: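 Tumour biopsies were taken before and 24 h after the first weekly 1-h IV dose, snap frozen and stored at −80 °C; five paired biopsies per cohort were planned. Lysates were western blotted for HSP72, CDK4 and ERBB2, with GAPDH loading control and HT29 positive control. Each band was scored 0-5 against pre-treatment; a one-point change counted. Signature: HSP72 induction plus CDK4 and/or ERBB2 depletion. Two blinded assessors verified results.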

advanced solid tumors = experiment: Tumor response; format: in vivo, human
[5] = system: NCI 60 human tumor cell line panel; conditions: read-out: Mean IC50, no reference given; cited from earlier work

SMILES: CO[C@H]1/C=C\C=C(/C)C(=O)NC2=CC(=O)C(NCCN(C)C)=C(C[C@@H](C)C[C@H](OC)[C@H](O)[C@@H](C)/C=C(\C)[C@@H]1OC(N)=O)C2=O [17-DMAG, 17-dimethylaminoethylamino-17-demethoxygeldanamycin]
- Treatment related death ([1]; 106mg/m^2): one treatment related death
- Patients with dose limiting toxicity (DLT) ([1]; 106 mg/m^2 weekly IV): 2/4
- ALP (hepatic), adverse events related to 17-DMAG ([1]; Grade 1): 2
- ALT (hepatic), adverse events related to 17-DMAG ([1]; Grade 1): 2
- AST (hepatic), adverse events related to 17-DMAG ([1]; Grade 1): 4
- Alopecia, adverse events related to 17-DMAG ([1]; Grade 1): 2
- Anorexia, adverse events related to 17-DMAG ([1]; Grade 1): 1
- Blurred vision, adverse events related to 17-DMAG ([1]; Grade 1): 2
- Dehydration, adverse events related to 17-DMAG ([1]; Grade 1): 1
- Depression, adverse events related to 17-DMAG ([1]; Grade 1): 1
- Diarrhea, adverse events related to 17-DMAG ([1]; Grade 1): 5
- Dizziness, adverse events related to 17-DMAG ([1]; Grade 1): 1
- Dry eye, adverse events related to 17-DMAG ([1]; Grade 1): 1
- Dry mouth, adverse events related to 17-DMAG ([1]; Grade 1): 3
- Eosinophilia, adverse events related to 17-DMAG ([1]; Grade 1): 1
- Fever, adverse events related to 17-DMAG ([1]; Grade 1): 2
- Hand foot syndrome, adverse events related to 17-DMAG ([1]; Grade 1): 1
- Heartburn, adverse events related to 17-DMAG ([1]; Grade 1): 1
- High protein, adverse events related to 17-DMAG ([1]; Grade 1): 1
- Hypergylcaemia, adverse events related to 17-DMAG ([1]; Grade 1): 2
- Hypertension, adverse events related to 17-DMAG ([1]; Grade 1): 3
- Hyperuricaemia, adverse events related to 17-DMAG ([1]; Grade 1): 1
- Hypocalcaemia, adverse events related to 17-DMAG ([1]; Grade 1): 1
- Hypokalaemia, adverse events related to 17-DMAG ([1]; Grade 1): 2
- Hyponatraemia, adverse events related to 17-DMAG ([1]; Grade 1): 3
- Limb edema, adverse events related to 17-DMAG ([1]; Grade 1): 2
- Low eosinophils, adverse events related to 17-DMAG ([1]; Grade 1): 1
- Low hematocrit, adverse events related to 17-DMAG ([1]; Grade 1): 1
- Low red cell count, adverse events related to 17-DMAG ([1]; Grade 1): 1
- Low urea, adverse events related to 17-DMAG ([1]; Grade 1): 1
- Lymphopenia, adverse events related to 17-DMAG ([1]; Grade 1): 2
- Muscle spasm, adverse events related to 17-DMAG ([1]; Grade 1): 1
- Nausea, adverse events related to 17-DMAG ([1]; Grade 1): 5
- Neuropathy, adverse events related to 17-DMAG ([1]; Grade 1): 1
- Nightmares, adverse events related to 17-DMAG ([1]; Grade 1): 1
- Ocular surface disease, adverse events related to 17-DMAG ([1]; Grade 1): 2
- Oliguria, adverse events related to 17-DMAG ([1]; Grade 1): 1
- Pain, Abdomen, adverse events related to 17-DMAG ([1]; Grade 1): 1
- Pain, Headache, adverse events related to 17-DMAG ([1]; Grade 1): 1
- Pain, Joint, adverse events related to 17-DMAG ([1]; Grade 1): 5
- Pain, Limb, adverse events related to 17-DMAG ([1]; Grade 1): 1
- Pain, Myalgia, adverse events related to 17-DMAG ([1]; Grade 1): 2
- Proteinuria, adverse events related to 17-DMAG ([1]; Grade 1): 3
- Raised CK, adverse events related to 17-DMAG ([1]; Grade 1): 1
- Raised amylase, adverse events related to 17-DMAG ([1]; Grade 1): 1
- Raised bilirubin (hepatic), adverse events related to 17-DMAG ([1]; Grade 1): 1
- Raised leucocytes, adverse events related to 17-DMAG ([1]; Grade 1): 1
- Raised neutrophils, adverse events related to 17-DMAG ([1]; Grade 1): 2
- Rash, adverse events related to 17-DMAG ([1]; Grade 1): 1
- Sinus tachycardia, adverse events related to 17-DMAG ([1]; Grade 1): 1
- Thrombocytopenia, adverse events related to 17-DMAG ([1]; Grade 1): 3
- Vivid dreams, adverse events related to 17-DMAG ([1]; Grade 1): 1
- Voice change, adverse events related to 17-DMAG ([1]; Grade 1): 1
- Vomiting, adverse events related to 17-DMAG ([1]; Grade 1): 2
- Weight loss, adverse events related to 17-DMAG ([1]; Grade 1): 1
- ALP (hepatic), adverse events related to 17-DMAG ([1]; Grade 2): 1
- ALT (hepatic), adverse events related to 17-DMAG ([1]; Grade 2): 1
- Anorexia, adverse events related to 17-DMAG ([1]; Grade 2): 1
- Blurred vision, adverse events related to 17-DMAG ([1]; Grade 2): 2
- Diarrhea, adverse events related to 17-DMAG ([1]; Grade 2): 1
- Dry eye, adverse events related to 17-DMAG ([1]; Grade 2): 2
- Eye (herpes simplex), adverse events related to 17-DMAG ([1]; Grade 2): 1
- Fatigue, adverse events related to 17-DMAG ([1]; Grade 2): 2
- Fever, adverse events related to 17-DMAG ([1]; Grade 2): 1
- Keratitis, adverse events related to 17-DMAG ([1]; Grade 2): 2
- Nausea, adverse events related to 17-DMAG ([1]; Grade 2): 1
- Pain, Joint, adverse events related to 17-DMAG ([1]; Grade 2): 2
- Vomiting, adverse events related to 17-DMAG ([1]; Grade 2): 4
- ALT (hepatic), adverse events related to 17-DMAG ([1]; Grade 3): 1
- AST (hepatic), adverse events related to 17-DMAG ([1]; Grade 3): 1
- Acidosis, adverse events related to 17-DMAG ([1]; Grade 3): 1
- Creatinine, adverse events related to 17-DMAG ([1]; Grade 3): 1
- Dehydration, adverse events related to 17-DMAG ([1]; Grade 3): 1
- Diarrhea, adverse events related to 17-DMAG ([1]; Grade 3): 1
- Fatigue, adverse events related to 17-DMAG ([1]; Grade 3): 1
- Hyponatraemia, adverse events related to 17-DMAG ([1]; Grade 3): 1
- Lymphopenia, adverse events related to 17-DMAG ([1]; Grade 3): 1
- Thrombocytopenia, adverse events related to 17-DMAG ([1]; Grade 3): 1
- γGT (hepatic), adverse events related to 17-DMAG ([1]; Grade 3): 1
- AST (hepatic), adverse events related to 17-DMAG ([1]; Grade 4): 1
- Hypotension, adverse events related to 17-DMAG ([1]; Grade 4): 1
- Renal failure, adverse events related to 17-DMAG ([1]; Grade 5): 1
- Tolerability ([1]; doses ≤ 80mg/m^2): well tolerated
- Maximum tolerated dose (MTD) ([1]; weekly IV, patients with advanced solid tumors): 80 mg/m^2
- Recommended Phase II dose ([1]; weekly, IV): 80 mg/m^2
- Half life ([2]; dose 40.0 mg/m^2, 1 hr IV infusion, 3 patients): 21.5 ± 4.3 (19.7) hr
- Half life ([2]; dose 80.0 mg/m^2, 1 hr IV infusion, 8 patients): 27.8 ± 7.1 (25.4) hr
- Cmax ([2]; human, intravenous, 80 mg/m2): 2680 nM
- Vd ([2]; human, intravenous, 80 mg/m2): 385 L
- clearance ([2]; human, intravenous, 80 mg/m2): 315 mL/min
- AUC ([2]; human, iv, 2.5 mg/m^2): 0.581 ± 0.236 µM·h
- Cmax ([2]; human, iv, 2.5 mg/m^2): 64.1 ± 19.7 nM
- clearance ([2]; human, iv, 2.5 mg/m^2): 218 mL/min
- half-life ([2]; human, iv, 2.5 mg/m^2): 1510 ± 774 min
- AUC ([2]; human, iv, 5 mg/m^2): 0.864 ± 0.651 µM·h
- Cmax ([2]; human, iv, 5 mg/m^2): 85.4 ± 55.2 nM
- clearance ([2]; human, iv, 5 mg/m^2): 858 mL/min
- half-life ([2]; human, iv, 5 mg/m^2): 1100 ± 450 min
- AUC ([2]; human, iv, 20 mg/m^2): 3.73 ± 2.04 µM·h
- Cmax ([2]; human, iv, 20 mg/m^2): 480 ± 176 nM
- clearance ([2]; human, iv, 20 mg/m^2): 345 mL/min
- half-life ([2]; human, iv, 20 mg/m^2): 1720 ± 852 min
- AUC ([2]; human, iv, 40 mg/m^2): 6.51 ± 3.22 µM·h
- Cmax ([2]; human, iv, 40 mg/m^2): 957 ± 248 nM
- clearance ([2]; human, iv, 40 mg/m^2): 322 mL/min
- AUC ([2]; human, iv, 80 mg/m^2): 12.7 ± 2.87 µM·h
- Cmax ([2]; human, iv, 80 mg/m^2): 2680 ± 1320 nM
- clearance ([2]; human, iv, 80 mg/m^2): 315 mL/min
- AUC ([2]; human, iv, 106 mg/m^2): 32.3 ± 16.3 µM·h
- Cmax ([2]; human, iv, 106 mg/m^2): 3750 ± 1370 nM
- clearance ([2]; human, iv, 106 mg/m^2): 213 mL/min
- half-life ([2]; human, iv, 106 mg/m^2): 1480 ± 108 min
- Dose at which transient HSP72 induction (< 24 hours) was detected in PBMCs (HSP90 [3]): ≥ 5 mg/m^2
- Dose at which CDK4 depletion was demonstrated in PBMC (HSP90 [3]; some patients): ≥ 80 mg/m^2
- Mean plasma HSP72 change between dose levels (HSP72; 24 hours after 17-DMAG, compared with first dose cohort): did not differ
- Dose at which HSP72 induction was detected in PBMC (HSP72; ELISA (DELFIA), 24 hours after 17-DMAG): ≥ 20 mg/m^2
- Mean HSP72 plasma level post 17-DMAG (HSP72; all other patients (without DLT)): 86 ± 140 fmol/mL
- Highest HSP72 plasma levels post 17-DMAG (HSP72; the 2 patients with DLT (106 mg/m^2), individual values): 1250 fmol/mL and 5610 fmol/mL
- HSP90 inhibition in tumor (HSP90 [4]; 106 mg/m^2, single set of samples): confirmed
- Patients with HSP90 inhibition detected in tumor (HSP90 [4]; 24 hrs after 80mg/m^2): 3/5
- Tumors with HSP72 induced (HSP90 [4]; 24 hrs after 80mg/m^2): 4/5
- Tumors with client protein depletion (CDK4 or ERBB2) (HSP90 [4]; 24 hrs after 80mg/m^2): 3/5
- Time on treatment before PD (advanced solid tumors; patient with CRPC and complete response, 5mg/m^2 escalated to 20mg/m^2): 124 weeks
- Best tumor response (advanced solid tumors; patient with CRPC, 5mg/m^2 escalated to 20mg/m^2, confirmed by CT and PSA): complete response
- Time on study with stable disease (advanced solid tumors; patient with CRPC, 20mg/m^2): 59 weeks
- Time on study with stable disease (advanced solid tumors; patient with chondrosarcoma, 5mg/m^2 escalated to 20mg/m^2): 28 weeks
- Time on study with stable disease (advanced solid tumors; patient with clear cell renal cancer, 80mg/m^2): 76 weeks
- Time on treatment before PD (advanced solid tumors; patient with metastatic melanoma and partial response, 40mg/m^2): 159 weeks
- Best tumor response (advanced solid tumors; patient with metastatic melanoma, 40mg/m^2): partial response
- Patients with progressive disease (PD) (advanced solid tumors; twenty patients evaluable, all dose levels): Nine
- IC50 [5]: 63 nM
